E-selectin induc: induces E-selectin expression in human endothelial cells; P16581; AID 686992; actives 0.37% (n = 260,000); activation, % at 7.58 µM; HUVEC E-selectin immunofluorescence imaging; normalized: neutral wells 0, TNF-alpha wells 100;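 active = mean E-selectin-positive cell signal at least 10% of the positive control, reached in at least 60% of replicates, without over 20% cell loss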
Target sequence (P16581 whole entry, looked up): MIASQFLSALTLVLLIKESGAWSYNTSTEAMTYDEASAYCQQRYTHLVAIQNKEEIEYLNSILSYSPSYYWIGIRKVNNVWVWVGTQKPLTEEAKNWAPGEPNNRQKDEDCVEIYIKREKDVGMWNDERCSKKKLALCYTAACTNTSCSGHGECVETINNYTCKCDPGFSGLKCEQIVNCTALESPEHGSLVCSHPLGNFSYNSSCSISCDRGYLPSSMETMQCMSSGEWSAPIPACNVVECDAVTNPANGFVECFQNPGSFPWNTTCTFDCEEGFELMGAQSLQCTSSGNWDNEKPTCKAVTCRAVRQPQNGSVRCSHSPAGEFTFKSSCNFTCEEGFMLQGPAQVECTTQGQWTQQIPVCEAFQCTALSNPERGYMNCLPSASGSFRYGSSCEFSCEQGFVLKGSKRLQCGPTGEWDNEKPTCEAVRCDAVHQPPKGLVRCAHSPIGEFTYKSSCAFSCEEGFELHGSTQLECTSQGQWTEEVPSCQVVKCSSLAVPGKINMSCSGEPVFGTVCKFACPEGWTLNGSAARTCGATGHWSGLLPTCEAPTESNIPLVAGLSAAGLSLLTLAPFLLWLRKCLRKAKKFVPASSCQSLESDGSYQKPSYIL
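Test system – human umbilical vein endothelial cells (HUVEC), E-selectin induction · Input – 3,000 HUVEC seeded per well · Buffer or medium – EGM-2, gelatin · Compound dosing – single-point compound dose · Detection – immunofluorescence imaging · Measure – percent E-selectin-positive cells · Controls – TNF-alpha high, DMSO low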
CFTR F508del cor: correctors of CFTR F508del function in bronchial epithelial cells. actives 0.36% (n = 350,000). CFBE cells, YFP halide quenching; stimulated with forskolin plus potentiator P3; % fluorescence drop versus neutral controls. activity (quench increase), % at 7.58 µM;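 active = mean added fluorescence quench of at least 8% versus neutral control, with both replicates also reaching 8%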;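 also: cells transiently co-express mutant CFTR-F508del with the halide-sensitive YFP; corrector assay measuring rescue of mutant channel to the surface after 24 h compound exposure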
FGF22 binding: FGF22 (human) thermal shift binding; AID 651658; activity (Tm shift, normalised), % at 9.99 µM; recombinant FGF22 thermal shift, SYPRO orange fluorescence; percent of sucrose octasulfate shift, DMSO zero; Q9HCT0; actives 1.5% (n = 340,000);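 active = mean Tm shift, scaled 0 neutral to 100 positive control, at about 1.3% or above, every replicate too, limit read from the data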
ERAP1 HTS inh: inhibitors of human ERAP1 aminopeptidase; AID 652197; recombinant ERAP1, Leu-AMC fluorescence, 60 min; actives 0.15% (n = 340,000); inhibition, % at 10.7 µM; Q9NZ08;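 active = mean replicate inhibition of at least 30%, or all replicates individually reaching that 30% level; inactive = mean below 30% and not every replicate reaching it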
DENV2 CPE rescue: protects cells from dengue virus 2 cytopathic effect; DENV2-infected cells, cytopathic effect rescue, plate reader; CPE inhibition, % at 9.99 µM; actives 1.7% (n = 350,000); AID 651640; in the data active = CPE inhibition above about 20%, passing the limit was not always enough; tested in BHK-21 cells
Large screens that a line does not name were inactive; ! = a repeat was not active. In the library only some 3.7% were active in any assay of this set; here they are far more common.

C[C@@H]1CN([C@@H](C)CO)C(=O)c2cccc(NC(=O)c3ccc(-c4nccs4)cc3)c2O[C@@H]1CN(C)C(=O)Nc1ccc(C(F)(F)F)cc1	FGF22 binding 1.4
CC(C)c1ccc(OCc2cccc(C(=O)N/N=C/c3cccnc3)c2)cc1	FGF22 binding 28 (no result: E-selectin induc)
O=C(OCc1cccc(Cl)c1)c1cc([N+](=O)[O-])ccc1N1CCOCC1	none
C[n+]1ccccc1/C=N/O	ERAP1 HTS inh 92!
Cc1ccccc1S(=O)(=O)N1CCCCN2[C@H](CO)[C@H](c3ccc(-c4cncnc4)cc3)[C@@H]2C1	DENV2 CPE rescue 36
CCOC(=O)c1cc(=O)[nH]c2ccccc12	FGF22 binding 43 (no result: E-selectin induc)
N#CC1(NC(=O)CN2C(=O)c3ccccc3C2=O)CCCCC1	E-selectin induc 50
COc1cc2c3nnc(-c4ccccc4)c-3cn(Cc3ccc(F)cc3)c2cc1OC	FGF22 binding 44 (no result: E-selectin induc, DENV2 CPE rescue)
CC(=O)OCC(=O)[C@@]1(O)CC[C@H]2[C@@H]3CCC4=CC(=O)C=C[C@]4(C)[C@@]3(F)[C@@H](O)C[C@@]21C	none
COc1ccc(S(=O)(=O)Nc2ccc3c(c2)CC(=O)N([C@H](C)CO)C[C@@H](C)[C@@H](CN(C)S(=O)(=O)c2ccc(C)cc2)O3)cc1	none
CC(=O)OCC1=C(C(=O)O)N2C(=O)C(NC(=O)CCn3nc(C)c(Cl)c3C)C2SC1 (stereo unspecified)	none (no result: E-selectin induc)
O=C1CCCc2c1cc(C(=O)NCc1ccco1)c(=O)n2-c1ccccc1	none (no result: CFTR F508del cor, FGF22 binding, ERAP1 HTS inh, DENV2 CPE rescue)
C[C@H](CO)N1C[C@H](C)[C@@H](CN(C)C(=O)Nc2cc(F)ccc2F)Oc2cc(-c3cccc(C#N)c3)ccc2S1(=O)=O	none
C[C@@H]1CN([C@@H](C)CO)C(=O)c2cc(-c3cccnc3)cnc2O[C@@H]1CN(C)C	none
O=C(c1ccccc1)N1CC2(C1)[C@@H](c1ccccc1)[C@@H](CO)N2Cc1ccccn1	DENV2 CPE rescue 21
CCOC(=O)C1=C(C)NC(C)=C(C(=O)OCC)C1C(=O)OCC(=O)N1CCCCC1CC (stereo unspecified)	none
O=C(CCNC(=O)C1CCN(S(=O)(=O)c2ccccc2)CC1)NCc1cccnc1	FGF22 binding 43.5
Cc1ccc(NC(=O)N2CCCC2C(=O)NCC2CCCO2)cc1 (stereo unspecified)	FGF22 binding 43.2 (no result: E-selectin induc)
Cc1nccc(-c2cccc(NC(=O)Nc3ccc(Cl)cc3)c2)n1	FGF22 binding 1.8
O=S(=O)(c1ccccc1)N1CCCCN2[C@H](CO)[C@H](c3ccc(-c4cncnc4)cc3)[C@@H]2C1	DENV2 CPE rescue 33
Cc1ccc(C)c(SCC(=O)OCC(=O)NCc2ccccc2)c1	FGF22 binding 44.1 (no result: E-selectin induc)
CCOC(=O)Cc1ccc(NC(=O)c2cccc([N+](=O)[O-])c2)cc1	none
O=C(C[C@H]1CC[C@H]2[C@@H](COC[C@@H](O)CN2Cc2ccc3c(c2)OCO3)O1)N1CCOCC1	none
O=C(C[C@H]1CC[C@H]2[C@@H](COC[C@@H](O)CN2CC2CCCCC2)O1)NCc1ccc(Cl)cc1	none
O=C1CNC[C@H]2[C@H](c3ccc(-c4ccccc4F)cc3)[C@@H](CO)N12	DENV2 CPE rescue 37.0 (no result: FGF22 binding)
Cc1ccc(OCC(=O)NC2CC(C)(C)NC(C)(C)C2)c(C)c1	none (no result: CFTR F508del cor)
OC(Cc1ccccc1)c1ncc(-c2ccc(Cl)cc2)[nH]1 (stereo unspecified)	none
C[n+]1ccc(C(=O)Nc2ccccc2Cl)cc1	ERAP1 HTS inh 102 (no result: E-selectin induc, CFTR F508del cor)
Cc1csc(-c2nc3ccccc3n2C(C(=O)NC(C)(C)C)c2ccccc2)c1 (stereo unspecified)	DENV2 CPE rescue 22
COCCNc1nc(NCc2cccc(OC)c2)c2sccc2n1	none
